According to ChEMBL document CHEMBL5038583, “Highly Potent and Selective Butyrylcholinesterase Inhibitors for Cognitive Improvement and Neuroprotection” (J Med Chem, 2021):
Calls of active or inactive are those of the source. The calls are words filed in the database; no cut-off is given here.

Columns and labels:
Cholinesterase [1] = target: Cholinesterase (Equus caballus, UniProt P81908); test: Inhibition of equine serum BChE using butyrylthiocholine iodide as substrate preincubated for 5 mins followed by substrate addition and measured after 2 mins by DTNB-reagent based Ellman's method
Cholinesterase [2] = target: Cholinesterase (Homo sapiens, UniProt P06276); test: Inhibition of human serum BChE using butyrylthiocholine iodide as substrate preincubated for 20 mins followed by substrate addition and measured after 2 mins by DTNB-reagent based Ellman's method
How it was run: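 hBChE at 0.015 units/mL with DTNB in phosphate buffer pH 8.0, preincubated 20 min at room temperature with at least six concentrations (10⁻⁴−10⁻⁹). Butyrylthiocholine iodide (0.075 M solution) added; A412 read after 2 min at 25 °C. IC50 from % activity vs log concentration; triplicates in at least three runs.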

SH-SY5Y [3] = test: Cytotoxicity against human SH-SY5Y cells assessed as survival rate at 2.5 uM incubated for 24 hrs by MTT assay; format: functional
How it was run: (§1)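 Cells seeded at 1 × 10⁴/well in DMEM with 10% FBS and left overnight, then given compound (DMSO stock diluted in DMEM) for 24 h at 37 °C. MTT added for 4 h, formazan dissolved in DMSO, absorbance read at 492 nm. Viability taken as OD treated/OD DMEM × 100%; IC50 from three independent experiments, mean SD.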

PC-12 [4] = test: Cytotoxicity against rat PC-12 cells assessed as survival rate at 2.5 uM incubated for 24 hrs by MTT assay; format: functional; how it was run: as §1
BV-2 [5] = test: Cytotoxicity against mouse BV-2 cells assessed as survival rate at 100 uM incubated for 24 hrs by MTT assay; format: functional; how it was run: as §1
HepG2 [6] = test: Cytotoxicity against human HepG2 cells assessed as reduction in cell viability incubated for 24 hrs by MTT assay; format: functional, cell-based; settings: HepG2, 24 h; how it was run: as §1
L02 = test: Cytotoxicity against human L02 cells assessed as survival rate at 100 uM incubated for 24 hrs by MTT assay; format: functional; how it was run: as §1
SH-SY5Y [7] = test: Neuroprotective activity against glutamate-induced cytotoxicity in human SH-SY5Y cells at 10 uM pretreated for 2 hrs followed by glutamate stimulation and measured after 24 hrs by MTT assay; format: functional, cell-based; settings: time 26.0 hrs
How it was run: (§2)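 SH-SY5Y cells seeded at 5000 per well and grown 24 h. Pretreated 2 h with compound (2.5 or 10 μM, diluted in DMEM from 10⁻¹ M DMSO stock), then H₂O₂ 200 μM, glutamate 20 mM or aggregated Aβ1-42 15 μM for 24 h. MTT added for 4 h, formazan dissolved in DMSO, absorbance read at 492 nm. Viability relative to untreated control; mean ± SEM, n = 3.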

[8] = Hepatotoxicity in ICR mouse assessed as change in aspartate aminotransferase activity at 1 g/kg, ig administered daily for 14 days measured upto 36 hrs post-administration; format: toxicity; settings: in vivo, po, 1000 mg/kg, 336 h, time 14 day
How it was run: (§3)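 Heparinized serum from ICR mice taken at 8, 22 and 36 h after oral compound or saline control; AST and ALT activities measured.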

SH-SY5Y [9] = test: Neuroprotective activity against H2O2-induced cytotoxicity in human SH-SY5Y cells pretreated for 2 hrs followed by H2O2 stimulation and measured after 24 hrs by MTT assay; format: functional, cell-based; settings: dose 2.5-10 µM, time 26.0 hrs; how it was run: as §2
SH-SY5Y [10] = test: Cytotoxicity against human SH-SY5Y cells assessed as survival rate at 100 uM incubated for 24 hrs by MTT assay; format: functional; how it was run: as §1
PC-12 [11] = test: Cytotoxicity against rat PC-12 cells assessed as survival rate at 10 uM incubated for 24 hrs by MTT assay; format: functional; how it was run: as §1
HepG2 [12] = test: Cytotoxicity against human HepG2 cells assessed as survival rate at 100 uM incubated for 24 hrs by MTT assay; format: functional; how it was run: as §1
[13] = Acute toxicity in ICR mouse assessed as animal death at […]; settings: in vivo, po, 1000 mg/kg, 336 h
[14] = Acute toxicity in ICR mouse assessed as abnormal behaviour at 1 g/kg, ig administered […]; settings: in vivo, po, 1000 mg/kg
How it was run: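 Single dose of 1 g/kg given intragastrically on day 1 to overnight-fasted mice (15−18 g), suspended in 5% DMSO, 40% PEG 400, 55% saline. Male and female groups (n = 9), with vehicle controls. Death, daily behaviour and body mass followed over the next 2 weeks.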

[15] = Hepatotoxicity in ICR mouse assessed as change in alanine aminotransferase activity at 1 g/kg, ig administered daily for 14 days measured upto 36 hrs post-administration; format: toxicity; settings: in vivo, po, 1000 mg/kg, 336 h, time 14 day; how it was run: as §3
[16] = Hepatotoxicity in ICR mouse assessed as morphological changes in liver at 1 g/kg, ig administered daily for 14 days analysed after 22 hrs post-administration by hematoxylin and eosin staining based analysis; format: toxicity, tissue-based; settings: in vivo, po, 1000 mg/kg, 336 h, time 14 day
How it was run: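 Liver from male mice taken 22 h after compound or vehicle; hematoxylin−eosin staining, viewed at ×100.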

[17] = Effective permeability of the compound in pH 7.4 PBS/EtOH (70:30) at 100 ug/ml incubated for 18 hrs by PAMPA-BBB assay; format: ADME; settings: dose 100 µg/ml, read-out: Peff
How it was run: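 PAMPA-BBB with porcine brain lipid in dodecane (20 mg/mL) on PVDF filter. Donor holds compound at 100 μg/mL final (from 5 mg/mL DMSO stock) in PBS pH 7.4/EtOH 70:30; acceptor holds the same buffer. Incubated 18 h at 25 °C; donor and acceptor concentrations by UV at five wavelengths. Four wells, at least three runs, nine permeability standards; mean ± SD.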

SH-SY5Y [18] = test: Neuroprotective activity against amyloid beta (1 to 42)-induced cytotoxicity in human SH-SY5Y cells at 2.5 uM pretreated for 2 hrs followed by amyloid beta (1 to 42) stimulation and measured after 24 hrs by MTT assay; format: functional, cell-based; settings: time 26.0 hrs; how it was run: as §2
SH-SY5Y [19] = test: Neuroprotective activity against amyloid beta (1 to 42)-induced cytotoxicity in human SH-SY5Y cells at 10 uM pretreated for 2 hrs followed by amyloid beta (1 to 42) stimulation and measured after 24 hrs by MTT assay; format: functional, cell-based; settings: time 26.0 hrs; how it was run: as §2
BV-2 [20] = test: Anti-inflammatory activity against mouse BV-2 cells assessed as blocked of LPS-induced increased ROS production by measuring green fluorescence preincubated for 1 hr by DCFH-DA staining based fluorescence microscopy; format: functional, cell-based
How it was run: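 BV2 cells seeded at 1 × 10⁴ per well and grown 24 h at 37 °C. Compounds at various concentrations for 1 h, then LPS 2.5 μg/mL for 24 h. Washed in PBS, loaded with DCFH-DA 5 μM (final) for 30 min, washed three times. Intracellular ROS taken as green fluorescence intensity by inverted fluorescence microscopy, exposure fixed at 10.2 ms.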

Mus musculus [21] = test: Antialzheimer activity in ICR mouse assessed as reduction in scopolamine-induced cognitive impairment at 30 mg/kg, ig administered for 10 consecutive days by Morris water maze test; format: functional, organism-based; settings: time 10.0 day
How it was run: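 Male ICR mice (8−10 weeks, 18−20 g), n = 8 per group. Compound at 15 or 30 mg/kg intragastric in DMSO/saline (10:90), given 30 min before scopolamine 3 mg/kg i.p., for 10 consecutive days; tacrine 15 mg/kg as reference. Morris water maze: 5 days of training, probe trial on day 6 with platform removed. Escape latency and trajectory recorded; mean ± SD.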

Mus musculus [22] = test: Anti-alzheimer activity in amyloid beta(1 to 42)-induced ICR mouse model of cognitive impairment assessed as reduction in escape latency time at 15 mg/kg, ig administered at days 2 to 14 by Morris water maze test; format: functional
How it was run: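 Mouse model by icv oligomerized Aβ1-42 (10 μg/mouse, aggregated 24 h at 37 °C in saline) on day 1; 15 mg/kg ig on days 2−14, n = 8. Morris water maze training on days 9−13, probe trial day 14, escape latency and track recorded. Mean SD.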

Mus musculus [23] = test: Anti-alzheimer activity in amyloid beta(1 to 42)-induced ICR mouse model of cognitive impairment assessed as simplification of trajectories at 15 mg/kg, ig administered at days 2 to 14 by Morris water maze test; format: functional, organism-based
How it was run: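 ICR mice, n = 8 per group. Aggregated Aβ1-42 (5 mM DMSO stock incubated 24 h at 37 °C in saline at 2 mg/mL) given 10 μg per mouse icv on day 1; saline icv for sham. Compound 15 mg/kg intragastric on days 2−14; donepezil reference. Morris water maze training days 9−13, probe trial day 14; tracks recorded; mean ± SD.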

Mus musculus [24] = test: Anti-alzheimer activity in amyloid beta(1 to 42)-induced ICR mouse model of cognitive impairment assessed as enhanced alternation performance by measuring total number of arm entries at 15 mg/kg, ig administered at days 2 to 14 and measured on day 15 by Y-maze test; format: functional
How it was run: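 Oligomerized Aβ1-42 (10 μg per mouse, icv) given on day 1; saline icv for sham. Dosing 15 mg/kg ig on days 2−14 (donepezil as positive control), n = 8. Spontaneous alternation read on day 15 in a three-arm grey PVC Y maze, arms at 120°. Mean SD.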

[25] = Toxicity in ICR mouse assessed as increase in body weight administered for 14 days and measured daily; settings: in vivo, 15 mg/kg, 336 h
[26] = Metabolic stability in human liver microsomes assessed as half life at 1 uM measured upto 45 mins in presence of NADPH by LC/MS/MS analysis; format: ADME, Microsome
How it was run: (§4)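 Human liver microsomes 0.5 mg/mL, compound 1 μM final, NADPH 2 mM, at 37 °C. Reactions stopped at 0, 5, 15, 30 and 45 min with acetonitrile containing imipramine internal standard. LC/MS/MS quantitation relative to 0 min; initial rates used for t1/2 and intrinsic clearance; ketanserin as assay control. Mean of two independent experiments.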

[27] = Metabolic stability in human liver microsomes assessed as intrinsic clearance at 1 uM measured upto 45 mins in presence of NADPH by LC/MS/MS analysis; format: ADME, Microsome; settings: read-out: CLH; how it was run: as §4
SH-SY5Y [28] = test: Cytotoxicity against human SH-SY5Y cells assessed as reduction in cell viability incubated for 24 hrs by MTT assay; format: functional, cell-based; how it was run: as §1
PC-12 [29] = test: Cytotoxicity against rat PC-12 cells assessed as reduction in cell viability incubated for 24 hrs by MTT assay; format: functional, cell-based; settings: PC-12, 24 h; how it was run: as §1

Cholinesterase (Equus caballus, UniProt P81908), sequence (P81908 whole entry): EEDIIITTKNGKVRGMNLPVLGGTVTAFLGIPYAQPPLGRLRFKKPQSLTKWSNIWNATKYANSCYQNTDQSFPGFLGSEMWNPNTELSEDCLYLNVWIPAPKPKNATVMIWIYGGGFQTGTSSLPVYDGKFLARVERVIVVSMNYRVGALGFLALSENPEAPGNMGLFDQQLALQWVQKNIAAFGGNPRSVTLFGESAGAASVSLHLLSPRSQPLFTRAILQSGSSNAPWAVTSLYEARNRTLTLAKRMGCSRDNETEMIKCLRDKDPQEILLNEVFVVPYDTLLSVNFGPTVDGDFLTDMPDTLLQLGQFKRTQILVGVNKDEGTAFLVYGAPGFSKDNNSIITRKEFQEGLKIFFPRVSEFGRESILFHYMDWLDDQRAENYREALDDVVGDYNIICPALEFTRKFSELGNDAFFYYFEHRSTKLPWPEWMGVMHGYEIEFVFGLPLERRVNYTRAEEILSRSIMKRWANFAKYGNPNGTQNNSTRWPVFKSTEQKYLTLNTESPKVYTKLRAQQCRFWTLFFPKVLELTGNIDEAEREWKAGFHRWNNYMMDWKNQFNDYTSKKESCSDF
Cholinesterase (Homo sapiens, UniProt P06276), sequence (P06276 whole entry): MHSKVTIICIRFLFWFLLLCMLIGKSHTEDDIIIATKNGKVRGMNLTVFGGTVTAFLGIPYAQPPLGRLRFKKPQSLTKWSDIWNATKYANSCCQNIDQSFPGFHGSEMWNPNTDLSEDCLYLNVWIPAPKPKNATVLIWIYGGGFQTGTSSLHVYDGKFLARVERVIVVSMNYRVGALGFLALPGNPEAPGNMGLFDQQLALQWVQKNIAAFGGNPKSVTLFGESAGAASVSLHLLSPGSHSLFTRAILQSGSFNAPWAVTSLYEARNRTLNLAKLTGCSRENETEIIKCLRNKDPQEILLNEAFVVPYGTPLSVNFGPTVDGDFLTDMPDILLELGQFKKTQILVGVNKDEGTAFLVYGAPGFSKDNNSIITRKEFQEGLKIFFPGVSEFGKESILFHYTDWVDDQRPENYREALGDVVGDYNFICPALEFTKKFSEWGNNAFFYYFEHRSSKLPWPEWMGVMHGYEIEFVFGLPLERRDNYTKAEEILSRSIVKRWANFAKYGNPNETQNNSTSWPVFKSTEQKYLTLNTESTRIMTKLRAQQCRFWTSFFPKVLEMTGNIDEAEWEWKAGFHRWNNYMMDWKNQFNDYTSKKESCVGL

| Compound | IC50 (Cholinesterase [1]) [nM] | IC50 (Cholinesterase [2]) [nM] | Activity (BV-2 [5]) [%] | IC50 (HepG2 [6]) [nM] | Activity (L02) [%] | Activity [8] | Activity (SH-SY5Y [10]) [%] | Activity (PC-12 [11]) [%] | Activity (HepG2 [12]) [%] | Activity [13] | Activity [14] | Activity [15] | Activity [16] | Papp at 18 h, 100 ug/ml [17] [×10⁻⁶ cm/s] | Activity (Mus musculus [21]) | Activity (Mus musculus [22]) | Activity (Mus musculus [23]) | Activity (Mus musculus [24]) | Activity [25] | half-life at 1 µM [26] [min] | other results |
| --- | --- | --- | --- | --- | --- | --- | --- | --- | --- | --- | --- | --- | --- | --- | --- | --- | --- | --- | --- | --- | --- |
| Nc1nonc1-c1nc2ccccc2n1CC(=O)Nc1cccc2ccccc12 | 44 | 22 | 82.9 | 5050 | 73.52 |  |  |  |  |  |  |  |  |  |  |  |  |  |  |  | Activity (SH-SY5Y [3]): 40.84%; Activity (PC-12 [4]): 44.44% |
| Nc1nonc1-c1nc2ccccc2n1CC(=O)Nc1cccc([N+](=O)[O-])c1 | 31 | 25 | 94.23 |  | 87.01 | Non-Toxic | 82.67 | 58.34 | 75.46 | Non-Toxic | Non-Toxic | Non-Toxic | Non-Toxic | 12.4 | Active | Active | Active | 68.67% | Toxic | 47.5 | Activity (SH-SY5Y [7]): Active; Activity (SH-SY5Y [9]): Dose-Dependent Effect; Activity (SH-SY5Y [18]): Active; Activity (SH-SY5Y [19]): Active; Activity (BV-2 [20]): Active; CLint scaled at 1 µM [27]: 36.6 mL/min/kg |
| Nc1nonc1-c1nc2ccccc2n1CC(=O)Nc1ccc(Br)c2ccccc12 | 6 | 32 | 55.66 |  | 86.55 | Non-Toxic | 62.37 | 52.21 | 73.24 | Non-Toxic | Non-Toxic | Non-Toxic | Non-Toxic | 11.7 | Active | Active | Active | Active | Toxic | 32.2 | CLint scaled at 1 µM [27]: 54 mL/min/kg |
| Cc1ccc2cc(NC(=O)Cn3c(-c4nonc4N)nc4ccccc43)ccc2n1 |  |  | 59.79 | 17300 | 61.49 |  |  |  |  |  |  |  |  |  |  |  |  |  |  |  | IC50 (SH-SY5Y [28]): 35100 nM; IC50 (PC-12 [29]): 91500 nM |
